Experimental findings from ChEMBL document CHEMBL4811254, “Beyond Basicity: Discovery of Nonbasic DENV-2 Protease Inhibitors with Potent Activity in Cell Culture” (J Med Chem, 2021) are described below.

Active and inactive are the calls of the source.

As usually defined, the inhibition is the drop in the measured response relative to a control, in per cent. A word on the CC50: it is the concentration giving 50% cytotoxicity. A word on the EC50: it is the midpoint of the concentration-response curve.

Data set [1] addresses Trypsin (Homo sapiens) (UniProt P07477+P07478+P35030). The data set can be described thus: Inhibition of trypsin (unknown origin) using Boc-Val-Pro-Arg-AMC as substrate at 50 uM preincubated with enzyme for 15 mins followed by substrate addition and measured for 15 mins by fluorimetric assay. The data set is classed as protein assay. The settings on record: time 30.0 min.
Data set [2] addresses Prothrombin (Homo sapiens) (UniProt P00734). The data set can be described thus: Inhibition of thrombin in human plasma using Boc-Val-Pro-Arg-AMC as substrate at 25 uM preincubated with enzyme for 15 mins followed by substrate addition and measured for 15 mins by fluorimetric assay. The format is cell-free. The settings on record: time 30.0 min.
The target in data set [3] is Genome polyprotein (dengue virus type 2) (UniProt P29990). The data set can be described thus: Inhibition of DENV2 NS2B-NS3 protease expressed in Escherichia coli BL21 lambda(DE3) using FRET substrate preincubated with enzyme for 15 mins in presence of detergent CHAPS followed by substrate addition for 15 mins by fluorescence based analysis. The note with it: time 30.0 min.

For data set [4] the target is unchanged. The data set can be described thus: Inhibition of NS2B-NS3 protease in DENV2proHeLa system assessed as inhibition of luciferase signal at 12.5 uM incubated for 24 hrs by luciferase reporter gene assay. The data set is classed as cell-based. The note with it: HeLa. The essentials:
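Stable DENV2proHeLa cells seeded at 2 × 10⁴/well and dosed immediately, then incubated 24 h at 37 °C. Cells lysed 15 min at room temperature. Luciferase read with coelenterazine (2.75 μM in PBS) injection, luminescence 5 s. Triplicates; percent inhibition calculated relative to untreated control; background from cell-free wells.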
(In general: A reporter such as luciferase makes a cellular process visible.)

Data set [5] is described as follows: Cytotoxicity against human HeLa cells assessed as reduction in cell viability incubated for 24 hrs by CellTiter-Blue assay. The format is cell-based. The essentials:
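Viability by CellTiter-Blue in HeLa or Huh-7 cells exposed to compound dilutions. Plates run in parallel with the reporter assay (HeLa) or the virus titer assay (Huh-7).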
On the technique in general: The colour change of resazurin is a common sign of viable cells or microbes.

Data set [6] deals with Genome polyprotein (dengue virus type 2, UniProt P29990). The data set can be described thus: Inhibition of NS2B-NS3 protease in DENV2proHeLa system assessed as inhibition of luciferase signal incubated for 24 hrs by luciferase reporter gene assay. The data set is classed as cell-based, HeLa. The essentials:
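HeLa cells stably carrying the reporter system, 2 × 10⁴ per well, given inhibitor at seeding and held 24 h at 37 °C. Cells lysed 15 min at room temperature. Luciferase read for 5 s after injecting coelenterazine (2.75 μM in PBS). Triplicate wells per concentration; percent inhibition taken against untreated cells. EC50/EC90 from 4-parameter dose-response fit, background from cell-free wells subtracted.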

In the case of `NC(=O)c1ccc(CNC(=O)[C@@H](NC(=O)Cc2ccc(-c3ccccc3)cc2)c2ccc(OCc3ccccc3)cc2)cc1`, the inhibition entry in data set [1] and in data set [2] was “inactive” in each case. Also, the inhibition result in data set [3] was “Active”. Besides, the inhibition in data set [4] was determined as 25%. In data set [5], the CC50 at 24 h was > 50 µM.
Consider `CCCCCCN[C@H](C(=O)NCc1ccc(C(N)=O)cc1)c1ccc(OCc2ccccc2)cc1`, for which the inhibition result in data set [1] and in data set [2] was “inactive” in each case. For the same compound, the inhibition entry in data set [3] was “Active”. Moreover, in data set [4], the inhibition was 19%. Moreover, the CC50 at 24 h in data set [5] was > 50 µM.
Consider `NC(=O)c1cccc(NC(=O)[C@@H](NC(=O)c2ccc3ccccc3c2)c2ccc(OCc3ccccc3)cc2)c1`, for which the inhibition result in data set [1] and in data set [2] was “inactive” each time. In addition, the concentration for a half-maximal effect (EC50) in data set [6] is 4.5 µM. In data set [4], the inhibition is 71%. Moreover, the CC50 at 24 h in data set [5] is > 100 µM.
As for `CCCCCC(=O)N[C@H](C(=O)NCCc1ccc(O)cc1)c1ccc(OCc2ccccc2)cc1`, the inhibition entry in data set [1] and in data set [2] was “inactive” each time. For the same compound, in data set [6], the EC50 was found to be 10 µM. Besides, the inhibition in data set [4] was found to be 58%. For the same compound, the half-maximal cytotoxic concentration (CC50) at 24 h in data set [5] was > 25 µM.
For `CCCCCC(=O)N[C@H](C(=O)NCc1ccc(C(=O)NN)cc1)c1ccc(OCc2ccccc2)cc1`, the inhibition entry in data set [1] and in data set [2] was “inactive” each time. Moreover, the inhibition result in data set [3] was “Active”.
Consider `NC(=O)c1cccc(NC(=O)[C@@H](NC(=O)c2ccc(Oc3ccccc3)cc2)c2ccc(OCc3c(Cl)cccc3Cl)cc2)c1`, for which the inhibition result in data set [1] and in data set [2] was “inactive” in each case. In data set [3], the inhibition result is “Active”. In data set [6], the EC50 was 2.2 µM. Also, the inhibition in data set [4] was 71%. Besides, the CC50 at 24 h in data set [5] is > 50 µM.
In the case of `CCCCCC(=O)N[C@@H](C(=O)NCc1ccc(C(N)=O)cc1)c1ccc(OCc2ccc(Cl)c(Cl)c2)cc1`, the inhibition result in data set [1] and in data set [2] was “inactive” throughout. In data set [3], the inhibition result was “Active”. For the same compound, the inhibition in data set [4] was determined as 19%. In addition, in data set [5], the CC50 at 24 h is > 50 µM.
Regarding `NC(=O)c1cccc(NC(=O)[C@@H](NC(=O)c2ccc(Oc3cccc(Cl)c3)cc2)c2ccc(OCc3ccccc3)cc2)c1`, the inhibition entry in data set [1] and in data set [2] was “inactive” throughout. Moreover, in data set [6], the concentration for a half-maximal effect (EC50) is 1 µM. Also, the inhibition in data set [4] amounted to 87%. Also, the CC50 at 24 h in data set [5] is > 100 µM.
For the compound `NC(=O)c1cccc(NC(=O)[C@@H](NC(=O)c2cccc(C(=O)N3CCOCC3)c2)c2ccc(OCc3ccccc3)cc2)c1`, the inhibition result in data set [1] and in data set [2] was “inactive” throughout. Moreover, the EC50 in data set [6] came out at 23 µM. Also, the inhibition in data set [4] worked out at 35%. Moreover, in data set [5], the CC50 at 24 h was > 100 µM.
For `CCCCCC(=O)N[C@H](C(=O)N1CCCCC1)c1ccc(OCc2ccccc2)cc1`, the inhibition entry in data set [1] and in data set [2] was “inactive” in each case. Further, the EC50 in data set [6] turned out to be 13 µM. In addition, the inhibition in data set [4] worked out at 58%. Further, in data set [5], the CC50 at 24 h is 29 µM.
Take `NC(=O)c1cccc(NC(=O)[C@@H](NC(=O)c2ccc(C(=O)N3CCOCC3)cc2)c2ccc(OCc3ccccc3)cc2)c1`: the inhibition result in data set [1] and in data set [2] was “inactive” each time. Further, in data set [6], the EC50 amounted to 15 µM. In data set [4], the inhibition turned out to be 40%. In addition, the CC50 at 24 h in data set [5] is > 100 µM.
In the case of `CCCCCC(=O)N[C@H](C(=O)Nc1ccc(C(N)=O)cc1)c1ccc(OCc2ccccc2)cc1`, the inhibition result in data set [1] and in data set [2] was “inactive” in each case. In data set [6], the concentration giving a half-maximal response (EC50) is 7 µM. For the same compound, the inhibition in data set [4] stood at 58%. For the same compound, the CC50 at 24 h in data set [5] was > 12.5 µM.
As to `CCCCCC(=O)N[C@H](C(=O)Nc1cccc(C(N)=O)c1)c1ccc(OCc2c(Cl)cccc2Cl)cc1`, the inhibition result in data set [1] and in data set [2] was “inactive” in each case. Also, in data set [3], the inhibition result is “Active”. For the same compound, the EC50 in data set [6] came to 2.4 µM. For the same compound, in data set [4], the inhibition worked out at 65%. Besides, in data set [5], the CC50 at 24 h is > 50 µM.
As to `NC(=O)c1ccc(CNC(=O)[C@@H](NC(=O)CCc2ccccc2)c2ccc(OCc3ccccc3)cc2)cc1`, the inhibition entry in data set [1] and in data set [2] was “inactive” throughout. For the same compound, the EC50 in data set [6] was determined as 12 µM. Also, in data set [4], the inhibition worked out at 57%. In addition, the 50% cytotoxic concentration (CC50) at 24 h in data set [5] was > 50 µM.
As for `NC(=O)c1ccc(CNC(=O)[C@@H](NC(=O)c2cc3ccccc3s2)c2ccc(OCc3ccccc3)cc2)cc1`, the inhibition entry in data set [1] and in data set [2] was “inactive” in each case. In addition, the EC50 in data set [6] was determined as 6.6 µM. The inhibition in data set [4] was determined as 71%. Moreover, the CC50 at 24 h in data set [5] was > 50 µM.
Turning to `COc1cccc(COc2ccc([C@H](NC(=O)c3ccc(Oc4ccccc4)cc3)C(=O)Nc3cccc(C(N)=O)c3)cc2)c1`, the inhibition result in data set [1] and in data set [2] was “inactive” throughout. Further, in data set [6], the half-maximal effective concentration (EC50) was found to be 2.1 µM. Further, the inhibition in data set [4] was 73%. In addition, the CC50 at 24 h in data set [5] is > 100 µM.
On to `NCc1ccc(C(=O)N[C@H](C(=O)NCc2ccc(C(N)=O)cc2)c2ccc(OCc3ccccc3)cc2)cc1`, for which the inhibition result in data set [1] and in data set [2] was “inactive” in each case. For the same compound, the EC50 in data set [6] was determined as 29 µM. Further, the inhibition in data set [4] came out at 24%. In addition, the CC50 at 24 h in data set [5] is > 50 µM.
`CCCCCC(=O)N[C@H](C(=O)NCc1ccc(C(N)=O)cc1)c1ccc(OCc2ccc(C(C)(C)C)cc2)cc1`: the inhibition result in data set [1] and in data set [2] was “inactive” each time. For the same compound, the inhibition result in data set [3] is “Active”. The inhibition in data set [4] was < 10%. Further, the CC50 at 24 h in data set [5] was > 12.5 µM.
Regarding `CCCCCC(=O)N[C@H](C(=O)NCc1ccc(C(N)=O)cc1)c1ccc(OCc2ccc(C(F)(F)F)cc2)cc1`, the inhibition entry in data set [1] and in data set [2] was “inactive” in each case. In data set [6], the EC50 turned out to be 9.8 µM. In addition, the inhibition in data set [4] came to 53%. In addition, in data set [5], the CC50 at 24 h was > 100 µM.
Turning to `CCCCCC(=O)N[C@H](C(=O)Nc1ccc(CO)cc1)c1ccc(OCc2ccccc2)cc1`, the inhibition entry in data set [1] and in data set [2] was “inactive” throughout. Moreover, the EC50 in data set [6] was 18 µM. In addition, the inhibition in data set [4] was 48%. The CC50 at 24 h in data set [5] is > 50 µM.
For `NC(=O)c1cccc(NC(=O)[C@@H](NC(=O)c2ccc(-c3ccccc3)cc2)c2ccc(OCc3ccccc3)cc2)c1`, the inhibition result in data set [1] and in data set [2] was “inactive” in each case. Further, the concentration for a half-maximal effect (EC50) in data set [6] was 1.7 µM. Moreover, the inhibition in data set [4] came out at 79%. The CC50 at 24 h in data set [5] was > 100 µM.
On to `CCCC[C@H](NC(C)=O)C(=O)N[C@H](C(=O)NCc1ccc(C(N)=O)cc1)c1ccc(OCc2ccccc2)cc1`, for which the inhibition result in data set [1] and in data set [2] was “inactive” in each case. Further, the inhibition entry in data set [3] was “Active”. Also, the inhibition in data set [4] worked out at 16%. Besides, the CC50 at 24 h in data set [5] was > 50 µM.
In the case of `CCCCCC(=O)N[C@H](C(=O)NCc1ccc(C(N)=O)cc1)c1ccc(OCc2ccc(O)cc2)cc1`, the inhibition result in data set [1] and in data set [2] was “inactive” in each case. Besides, in data set [3], the inhibition result is “Active”. For the same compound, in data set [4], the inhibition was found to be 43%. For the same compound, the CC50 at 24 h in data set [5] was > 50 µM.
Take `CCCCCC(=O)N[C@H](C(=O)NCc1ccc(OC)cc1)c1ccc(OCc2ccccc2)cc1`: the inhibition result in data set [1] and in data set [2] was “inactive” in each case. In addition, the EC50 in data set [6] amounted to 28 µM. In addition, the inhibition in data set [4] amounted to 35%. The CC50 at 24 h in data set [5] was > 50 µM.
Consider `CCCCC(=O)N[C@H](C(=O)NCc1ccc(C(N)=O)cc1)c1ccc(OCc2ccccc2)cc1`, for which the inhibition entry in data set [1] and in data set [2] was “inactive” throughout. In addition, the EC50 in data set [6] turned out to be 14 µM. In data set [4], the inhibition was found to be 38%. Further, in data set [5], the half-maximal cytotoxic concentration (CC50) at 24 h is > 100 µM.
Regarding `CCCCCC(=O)N[C@H](C(=O)NCc1ccc(NC(C)=O)cc1)c1ccc(OCc2ccccc2)cc1`, the inhibition result in data set [1] and in data set [2] was “inactive” in each case. Further, the EC50 in data set [6] stood at 14 µM. Also, in data set [4], the inhibition was 55%. Further, in data set [5], the CC50 at 24 h is > 100 µM.
With `NC(=O)c1cccc(NC(=O)[C@@H](NC(=O)c2ccc(Oc3ccccc3)cc2)c2ccc(Oc3ccccc3)cc2)c1`, the inhibition result in data set [1] and in data set [2] was “inactive” throughout. Besides, the EC50 in data set [6] came to 2.9 µM. Moreover, the inhibition in data set [4] is 73%. Further, in data set [5], the CC50 at 24 h is > 50 µM.
